Laboratory results from ChEMBL document CHEMBL4673384, “Studying Histone Deacetylase Inhibition and Apoptosis Induction of Psammaplin A Monomers with Modified Thiol Group” (ACS Med Chem Lett, 2021).
Activity calls are given as the source filed them. The rule behind the calls is not given here.

How the values were obtained:
[1] = Toxicity in mouse LL/2 cells inoculated C57BL/6J mouse assessed as effect on body weight by measuring end body weight at 25 mg/kg, ip administered for 12 days and measured for every 2 days (reference value: 18.1 +/- 0.2 g); format: organism-based; settings: in vivo, 288 h, time 12 day
[2] = Antitumor activity against mouse LL/2 cells inoculated in C57BL/6J mouse assessed as reduction of tumor weight at 25 mg/kg, ip administered for 12 days measured at day 14 (reference value: 0.98 +/- 0.07 g); format: functional, Lewis lung carcinoma; settings: time 12 day
HL-60 [3] = assay: Growth inhibition of human HL-60 cells after 72 hrs by trypan blue dye based assay; format: functional; settings: for GI50: Homo sapiens, HL-60
How it was run: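 HL-60 leukemia cells were exposed to compound for 72 h. Growth inhibition is reported as IG50 (half the growth inhibition concentration), as means plus SD of three independent experiments.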

[4] = Antitumor activity against mouse LL/2 cells inoculated in C57BL/6J mouse assessed as tumor growth inhibition at 25 mg/kg, ip administered for 12 days; format: functional, Lewis lung carcinoma; parameters: scale not given: the % may be the effect or the level left; settings: time 12 day
A549 = assay: Antiproliferative activity against human A549 cells assessed as cell growth inhibition incubated for 96 hrs by MTT assay; format: functional
Histone deacetylase 2 [5] = biological target: T1, Histone deacetylase 2 (Homo sapiens, UniProt Q92769); assay: Inhibition of recombinant full length C-terminal FLAG-tagged human HDAC2 expressed in baculovirus infected Sf9 cells using Boc-Lys(Ac)-AMC as substrate preincubated for 15 mins followed by substrate addition and measured after 60 mins by fluorescence based assay
T1 sequence (Q92769 whole entry): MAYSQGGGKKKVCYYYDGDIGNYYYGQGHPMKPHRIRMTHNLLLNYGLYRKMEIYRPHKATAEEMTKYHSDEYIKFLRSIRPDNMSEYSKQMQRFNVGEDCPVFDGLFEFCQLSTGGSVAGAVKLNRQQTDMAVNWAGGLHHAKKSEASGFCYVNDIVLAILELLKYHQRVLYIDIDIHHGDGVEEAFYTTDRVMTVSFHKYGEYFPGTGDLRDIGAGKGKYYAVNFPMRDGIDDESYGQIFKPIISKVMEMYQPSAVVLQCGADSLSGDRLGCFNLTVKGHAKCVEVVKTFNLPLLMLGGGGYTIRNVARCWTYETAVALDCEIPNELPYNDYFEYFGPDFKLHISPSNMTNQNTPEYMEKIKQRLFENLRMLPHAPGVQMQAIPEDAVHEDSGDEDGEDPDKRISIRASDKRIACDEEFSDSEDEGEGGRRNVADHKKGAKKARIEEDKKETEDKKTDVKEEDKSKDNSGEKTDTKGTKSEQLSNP

[6] = biological target: T2, Protein deacetylase HDAC6 (Homo sapiens, UniProt Q9UBN7); assay: Inhibition of recombinant full length C-terminal FLAG-tagged human HDAC6 expressed in baculovirus infected Sf9 cells using Boc-Lys(Ac)-AMC as substrate preincubated for 15 mins followed by substrate addition and measured after 60 mins by fluorescence based assay
T2 sequence (Q9UBN7 whole entry): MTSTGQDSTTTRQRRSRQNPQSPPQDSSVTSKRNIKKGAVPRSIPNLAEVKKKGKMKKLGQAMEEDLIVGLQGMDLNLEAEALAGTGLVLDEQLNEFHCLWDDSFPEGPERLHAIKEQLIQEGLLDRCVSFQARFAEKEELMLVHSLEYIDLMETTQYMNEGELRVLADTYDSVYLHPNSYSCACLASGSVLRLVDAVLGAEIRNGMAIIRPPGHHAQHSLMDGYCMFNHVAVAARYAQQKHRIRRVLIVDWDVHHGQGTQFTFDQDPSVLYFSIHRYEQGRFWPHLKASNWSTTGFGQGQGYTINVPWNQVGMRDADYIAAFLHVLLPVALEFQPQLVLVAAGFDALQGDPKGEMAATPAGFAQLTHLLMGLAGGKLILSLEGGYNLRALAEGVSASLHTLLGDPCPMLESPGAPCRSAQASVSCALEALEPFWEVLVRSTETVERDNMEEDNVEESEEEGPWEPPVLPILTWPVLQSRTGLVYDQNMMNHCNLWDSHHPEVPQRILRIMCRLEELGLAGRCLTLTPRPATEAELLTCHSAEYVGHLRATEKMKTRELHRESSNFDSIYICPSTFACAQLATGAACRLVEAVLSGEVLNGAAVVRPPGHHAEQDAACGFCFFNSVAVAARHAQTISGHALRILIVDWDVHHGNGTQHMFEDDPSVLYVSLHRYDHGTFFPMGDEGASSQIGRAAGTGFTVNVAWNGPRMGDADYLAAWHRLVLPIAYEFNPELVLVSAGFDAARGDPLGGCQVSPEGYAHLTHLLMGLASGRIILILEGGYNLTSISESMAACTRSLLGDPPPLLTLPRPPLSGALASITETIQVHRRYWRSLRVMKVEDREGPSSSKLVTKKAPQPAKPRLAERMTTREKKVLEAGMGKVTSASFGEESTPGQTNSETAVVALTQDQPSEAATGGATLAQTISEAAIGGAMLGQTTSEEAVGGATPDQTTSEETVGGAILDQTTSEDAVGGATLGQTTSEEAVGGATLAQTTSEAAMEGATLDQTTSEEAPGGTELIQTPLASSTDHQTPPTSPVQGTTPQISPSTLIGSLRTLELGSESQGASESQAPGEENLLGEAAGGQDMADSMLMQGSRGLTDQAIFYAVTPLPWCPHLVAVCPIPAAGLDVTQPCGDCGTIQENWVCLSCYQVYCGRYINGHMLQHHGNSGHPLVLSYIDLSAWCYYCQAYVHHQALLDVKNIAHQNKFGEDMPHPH

HCT-116 = assay: Antiproliferative activity against human HCT-116 cells assessed as cell growth inhibition incubated for 96 hrs by MTT assay; format: functional
[7] = Toxicity in mouse LL/2 cells inoculated C57BL/6J mouse assessed as effect on body weight by measuring initial body weight at 25 mg/kg, ip administered for 12 days measured for every 2 days (reference value: 18.4 +/- 0.4 g); format: organism-based; settings: in vivo, 288 h, time 12 day
[8] = Antiproliferative activity against mouse LL/2 cells assessed as cell growth inhibition incubated for 96 hrs by MTT assay; format: functional, Lewis lung carcinoma
Histone deacetylase 1 [9] = biological target: T3, Histone deacetylase 1 (Homo sapiens, UniProt Q13547); assay: Inhibition of recombinant full length C-terminal FLAG/His-tagged human HDAC1 expressed in baculovirus infected Sf9 cells using Boc-Lys(Ac)-AMC as substrate preincubated for 15 mins followed by substrate addition and measured after 60 mins by fluorescence based assay
T3 sequence (Q13547 whole entry, the tested form may be a part): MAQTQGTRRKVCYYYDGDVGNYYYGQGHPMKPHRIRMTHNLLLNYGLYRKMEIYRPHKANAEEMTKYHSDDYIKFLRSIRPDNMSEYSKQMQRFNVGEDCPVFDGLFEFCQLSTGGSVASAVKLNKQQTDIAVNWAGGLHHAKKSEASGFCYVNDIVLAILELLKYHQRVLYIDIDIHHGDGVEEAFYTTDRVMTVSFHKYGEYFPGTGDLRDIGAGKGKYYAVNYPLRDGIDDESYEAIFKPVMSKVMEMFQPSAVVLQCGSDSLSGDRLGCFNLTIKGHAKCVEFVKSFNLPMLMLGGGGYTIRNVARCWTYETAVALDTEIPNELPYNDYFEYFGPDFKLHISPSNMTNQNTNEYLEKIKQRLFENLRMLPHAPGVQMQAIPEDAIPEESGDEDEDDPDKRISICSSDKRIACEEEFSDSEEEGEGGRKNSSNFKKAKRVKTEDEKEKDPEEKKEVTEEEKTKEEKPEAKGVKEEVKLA

[10] = biological target: Histone deacetylase 3/Nuclear receptor corepressor 2 (HDAC3/NCoR2) (Homo sapiens, UniProt O15379); assay: Inhibition of C-terminal His-tagged recombinant human HDAC3 (1 to 428 residues)/N-terminal GST-tagged recombinant human NCoR2 (395 to 489 residues) co-expressed in baculovirus infected Sf9 cells using Boc-Lys(Ac)-AMC as substrate preincubated for 15 mins followed by substrate addition and measured after 60 mins by fluorescence based assay
Histone deacetylase 3/Nuclear receptor corepressor 2 (HDAC3/NCoR2), sequence (O15379 whole entry, the tested form may be a part): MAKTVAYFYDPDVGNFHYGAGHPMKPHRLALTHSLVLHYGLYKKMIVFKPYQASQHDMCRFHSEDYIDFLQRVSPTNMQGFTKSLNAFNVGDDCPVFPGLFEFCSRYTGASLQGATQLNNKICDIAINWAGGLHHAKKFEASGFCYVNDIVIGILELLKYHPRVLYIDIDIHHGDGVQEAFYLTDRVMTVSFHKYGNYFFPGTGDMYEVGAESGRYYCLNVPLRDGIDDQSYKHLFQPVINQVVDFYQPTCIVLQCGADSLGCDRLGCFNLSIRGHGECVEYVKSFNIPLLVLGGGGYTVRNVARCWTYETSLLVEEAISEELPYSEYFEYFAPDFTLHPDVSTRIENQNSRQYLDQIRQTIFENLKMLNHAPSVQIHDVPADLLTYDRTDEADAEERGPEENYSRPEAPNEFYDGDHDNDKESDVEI
Histone deacetylase 3/Nuclear receptor corepressor 2 (HDAC3/NCoR2), sequence (Q9Y618 whole entry, further chain, the tested form may be a part): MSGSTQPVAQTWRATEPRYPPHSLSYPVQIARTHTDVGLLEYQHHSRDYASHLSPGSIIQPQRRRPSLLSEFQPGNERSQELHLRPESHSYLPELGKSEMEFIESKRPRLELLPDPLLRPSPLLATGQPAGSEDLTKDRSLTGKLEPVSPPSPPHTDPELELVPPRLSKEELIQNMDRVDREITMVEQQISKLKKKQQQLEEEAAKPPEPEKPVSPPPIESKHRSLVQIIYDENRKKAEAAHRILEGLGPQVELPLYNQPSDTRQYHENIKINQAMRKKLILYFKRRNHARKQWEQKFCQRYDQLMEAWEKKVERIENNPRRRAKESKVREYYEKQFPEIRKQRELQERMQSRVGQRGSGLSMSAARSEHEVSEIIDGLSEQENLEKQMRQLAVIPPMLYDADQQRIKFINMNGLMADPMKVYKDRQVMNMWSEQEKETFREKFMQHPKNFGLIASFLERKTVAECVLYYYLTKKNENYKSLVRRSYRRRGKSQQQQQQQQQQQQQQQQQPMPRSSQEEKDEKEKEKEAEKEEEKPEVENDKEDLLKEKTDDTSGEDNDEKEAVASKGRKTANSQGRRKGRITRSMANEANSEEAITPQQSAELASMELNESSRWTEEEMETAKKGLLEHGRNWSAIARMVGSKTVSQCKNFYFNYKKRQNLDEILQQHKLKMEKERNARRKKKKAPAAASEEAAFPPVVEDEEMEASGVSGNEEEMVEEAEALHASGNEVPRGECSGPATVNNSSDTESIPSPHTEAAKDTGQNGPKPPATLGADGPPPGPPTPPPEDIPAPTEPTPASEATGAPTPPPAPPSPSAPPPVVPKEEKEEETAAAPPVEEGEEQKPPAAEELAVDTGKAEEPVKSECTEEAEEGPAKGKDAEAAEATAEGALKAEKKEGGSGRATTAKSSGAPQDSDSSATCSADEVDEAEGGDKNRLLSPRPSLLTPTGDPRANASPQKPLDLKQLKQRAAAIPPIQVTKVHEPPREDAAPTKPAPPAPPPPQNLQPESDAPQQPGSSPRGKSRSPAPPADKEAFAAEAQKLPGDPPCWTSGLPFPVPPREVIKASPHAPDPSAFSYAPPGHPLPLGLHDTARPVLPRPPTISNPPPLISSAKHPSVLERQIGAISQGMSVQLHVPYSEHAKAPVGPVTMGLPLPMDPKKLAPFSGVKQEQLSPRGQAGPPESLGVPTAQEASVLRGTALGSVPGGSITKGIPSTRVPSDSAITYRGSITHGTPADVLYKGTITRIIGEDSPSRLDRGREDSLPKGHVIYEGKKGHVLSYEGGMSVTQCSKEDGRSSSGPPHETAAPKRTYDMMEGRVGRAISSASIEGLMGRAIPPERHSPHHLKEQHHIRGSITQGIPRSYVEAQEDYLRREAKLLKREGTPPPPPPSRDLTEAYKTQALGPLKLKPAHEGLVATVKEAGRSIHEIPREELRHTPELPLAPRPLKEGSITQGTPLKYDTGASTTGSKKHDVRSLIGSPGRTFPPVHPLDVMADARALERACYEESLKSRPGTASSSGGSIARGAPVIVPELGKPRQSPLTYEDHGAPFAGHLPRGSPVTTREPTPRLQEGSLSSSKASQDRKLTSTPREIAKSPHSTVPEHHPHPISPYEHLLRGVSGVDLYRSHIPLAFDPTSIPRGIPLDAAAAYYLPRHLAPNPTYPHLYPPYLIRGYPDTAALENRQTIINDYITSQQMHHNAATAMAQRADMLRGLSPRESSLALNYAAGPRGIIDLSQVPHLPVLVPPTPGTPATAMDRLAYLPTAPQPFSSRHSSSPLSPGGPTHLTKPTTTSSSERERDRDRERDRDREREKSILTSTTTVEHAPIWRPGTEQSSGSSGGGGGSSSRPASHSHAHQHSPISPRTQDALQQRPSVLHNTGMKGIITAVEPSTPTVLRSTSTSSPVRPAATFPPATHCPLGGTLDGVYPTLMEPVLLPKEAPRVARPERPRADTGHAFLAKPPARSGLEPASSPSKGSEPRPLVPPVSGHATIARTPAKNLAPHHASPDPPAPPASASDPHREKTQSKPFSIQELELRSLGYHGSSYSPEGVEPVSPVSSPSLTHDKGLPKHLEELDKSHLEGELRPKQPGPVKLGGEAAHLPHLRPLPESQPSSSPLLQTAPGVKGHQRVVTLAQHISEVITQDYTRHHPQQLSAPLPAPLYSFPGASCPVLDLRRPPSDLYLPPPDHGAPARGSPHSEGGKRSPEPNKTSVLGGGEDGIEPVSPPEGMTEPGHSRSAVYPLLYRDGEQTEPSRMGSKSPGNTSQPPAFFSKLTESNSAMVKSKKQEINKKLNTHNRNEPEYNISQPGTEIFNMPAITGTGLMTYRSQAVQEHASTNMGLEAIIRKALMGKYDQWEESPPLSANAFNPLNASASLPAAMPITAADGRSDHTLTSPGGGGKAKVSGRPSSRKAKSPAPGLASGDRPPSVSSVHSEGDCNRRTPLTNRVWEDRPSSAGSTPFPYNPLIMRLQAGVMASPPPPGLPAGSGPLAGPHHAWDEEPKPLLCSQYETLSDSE

MCF7 = assay: Antiproliferative activity against human MCF7 cells assessed as cell growth inhibition incubated for 96 hrs by MTT assay; format: functional
Histone deacetylase 2 [11] = biological target: T1, Histone deacetylase 2; assay: Inhibition of HDAC2 in human HL-60 cells assessed as increase in Ac-H3 level at 0.5 to 8 uM incubated for 24 hrs by Western blot analysis; format: cell-based; settings: dose 0.5-8 µM
How it was run: (§1)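 Compound given to HL-60 cells for 24 h at the stated concentrations, then lysed. Acetyl-histone H3 and acetyl-α-tubulin levels were read by Western blot, with total H3, α-tubulin or β-actin as references.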

HL-60 [12] = assay: Induction of apoptosis in human HL-60 cells assessed as late apoptotic cells at 2 uM incubated for 24 hrs by propidium iodide and annexin-V FITC staining based FACS analysis (reference value: 4.2 %); format: functional
Histone deacetylase 1 [13] = biological target: T3, Histone deacetylase 1; assay: Inhibition of HDAC1 in human HL-60 cells assessed as increase in Ac-H3 level at 0.5 to 8 uM incubated for 24 hrs by Western blot analysis; format: cell-based; settings: dose 0.5-8 µM; how it was run: as §1
[14] = biological target: T4, Protein deacetylase HDAC6 (Homo sapiens) (UniProt Q9UBN7); assay: Inhibition of HDAC6 in human HL-60 cells assessed as increase in acetylated alpha tubulin level at 0.5 to 8 uM after 24 hrs by Western blot analysis; format: cell-based; settings: dose 0.5-8 µM; how it was run: as §1
T4 sequence (whole entry): T2 sequence (Q9UBN7 whole entry)

HL-60 [15] = assay: Induction of apoptosis in human HL-60 cells assessed as early apoptotic cells at 2 uM incubated for 24 hrs by propidium iodide and annexin-V FITC staining based FACS analysis (reference value: 2.9 %); format: functional

| IC50 (Histone deacetylase 2 [5]) [nM] | IC50 [6] [nM] | IC50 (Histone deacetylase 1 [9]) [nM] | IC50 [10] [nM] | inhibition (Histone deacetylase 2 [11]) | GI50 (HL-60 [3]) [nM] | inhibition (Histone deacetylase 1 [13]) | inhibition [14] | Structure (SMILES) | Activity [1] [g] | Activity [2] [g] | IG50 (HL-60 [3]) [µM] | Activity [4] [%] | IG50 (A549) [µM] | IG50 (HCT-116) [µM] | Activity [7] [g] | IG50 [8] [µM] | IG50 (MCF7) [µM] | Activity (HL-60 [12]) [%] | Activity (HL-60 [15]) [%] |
| --- | --- | --- | --- | --- | --- | --- | --- | --- | --- | --- | --- | --- | --- | --- | --- | --- | --- | --- | --- |
| 33 | 96 | 18 | 20 | – | – | – | – | O=C(CCNC(=O)/C(Cc1ccc(O)c(Br)c1)=N/O)NO | 18.4 | 0.45 | 0.57 | 54.68 | 1.1 | 0.9 | 18.9 | 5 | 1.09 | – | – |
| 33 | 311 | 8 | 12.4 | Active | 370 | Active | inactive | O=C(NCCSSCCNC(=O)/C(Cc1ccc(O)c(Br)c1)=N/O)/C(Cc1ccc(O)c(Br)c1)=N/O [PSAMMAPLIN A] | 18.4 | 0.34 | – | 66.04 | 2.9 | 2.3 | 18.2 | 2.64 | 4.14 | 24.9 | 4.1 |
| 210 | 960 | 52 | 120 | Active | 680 | Active | inactive | O=C(NCCS)/C(Cc1ccc(O)c(Br)c1)=N/O | 18.3 | 0.48 | – | 55.99 | 10.7 | 5.9 | 18.5 | 3.9 | 17 | 3.7 | 2.4 |
